Measured values taken from ChEMBL document CHEMBL3576816, “5'-Silylated 3'-1,2,3-triazolyl Thymidine Analogues as Inhibitors of West Nile Virus and Dengue Virus” (J Med Chem, 2015).
The source made the active and inactive calls. The rule behind the calls is not given here.

Experiments:
Hepatitis C virus = test: Antiviral activity against HCV; type: functional, organism-based; conditions: Hepacivirus hominis
[1] = Cytotoxicity against BHK cells infected with Dengue virus replicon assessed as cell viability at 10 uM after 3 days by CellTiter 96 aqueous one solution cell proliferation assay relative to control; type: cell-based, Mesocricetus auratus; conditions: hamster, bhk, 72 h, 10 µM
In short: (§1)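 DENV replicon BHK cells, 1.5 × 10^3/well, plated without antibiotic selection; next day compound in DMSO (10 μM final for screening, or eight serial dilutions), 3 days at 37°C, 5% CO2. Tetrazolium (MTS-type) reagent, absorbance 450 nm, triplicate means versus DMSO wells; CC50 = 50% reduction in proliferation; CC50s mean ± SD of two experiments, top dose 200 μM.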

[2] = tested on: Human immunodeficiency virus 1; test: Antiviral activity against HIV1; type: functional, organism-based
West Nile virus [3] = test: Antiviral activity against West Nile virus infected in BHK-WII RepRen1B cells assessed as inhibition of viral replication after 3 days by luciferase reporter gene assay; type: functional, organism-based; conditions: 72 h
[4] = molecular target: Human immunodeficiency virus type 1 reverse transcriptase (Human immunodeficiency virus 1) (UniProt Q72547); test: Inhibition of HIV1 reverse transcriptase
dengue virus type 3 = test: Displacement of [3H]-SAM from biotinylated Dengue virus 3 methyltransferase expressed in Escherichia coli at 20 uM preincubated for 20 mins followed by [3H]-SAM addition measured after 15 mins by scintillation counting analysis
In short: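 Biotinylated refolded E. coli-expressed DENV3 MTase (580 nM) with SPA beads (1.5 mg/mL) and 20 μM competitor (compound, SAM or sinefungin) in Tris pH 7.5 buffer with NaCl, KCl, MgCl2, MnCl2, CHAPS, 20 min at 23°C; 3H-SAM (425 nM) added, 15 min at 23°C, centrifuged, scintillation proximity counting.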

[5] = Cytotoxicity against BHK cells infected with Dengue virus replicon assessed as cell viability after 3 days by CellTiter 96 aqueous one solution cell proliferation assay; type: cell-based, Mesocricetus auratus; conditions: hamster, 72 h; in short: as §1
[6] = Cytotoxicity against BHK cells infected with West Nile virus replicon assessed as cell viability after 3 days by CellTiter 96 aqueous one solution cell proliferation assay; type: cell-based, Mesocricetus auratus; conditions: hamster, 72 h
In short: as §1, with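 “WNV” for “DENV”, “about 3” for “1.5”, “Tetrazolium” for “Tetrazolium (MTS-type)”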

Dengue virus [7] = test: Antiviral activity against Dengue virus infected in BHK pD2-hRucPac-2ATG cells assessed as inhibition of viral replication at 10 uM after 3 days by luciferase reporter gene assay relative to control; type: functional; conditions: 72 h
In short: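 Renilla luciferase-bearing DENV subgenomic replicon BHK cells, kept on 3 μg/mL puromycin, seeded at 1.5 × 10^3/well without selection. Next day, 10 μM final compound in DMSO added to triplicate wells; MPA 1 μM as control inhibitor. After 3 days, medium swapped for live-cell Renilla substrate (1:1000, phenol-red-free DME, 10% FBS). Luminescence read; triplicate mean compared with DMSO-only wells.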

West Nile virus [8] = test: Antiviral activity against West Nile virus infected in BHK-WII RepRen1B cells assessed as inhibition of viral replication at 10 uM after 3 days by luciferase reporter gene assay relative to control; type: functional; conditions: 72 h
In short: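 Compound (DMSO, 10 μM final) added next day in triplicate; lycorine 1 μM served as control inhibitor. Three days on, live-cell Renilla substrate (1:1000 in phenol-red-free DME, 10% FBS) replaced medium. Luminescence measured; triplicate means compared with DMSO-alone wells.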

[9] = tested on: unidentified influenza virus; test: Antiviral activity against Influenzae virus; type: functional, organism-based
[10] = Cytotoxicity against BHK cells infected with West Nile virus replicon assessed as cell viability at 10 uM after 3 days by CellTiter 96 aqueous one solution cell proliferation assay relative to control; type: cell-based, Mesocricetus auratus; conditions: hamster, bhk, 72 h, 10 µM
In short: as §1, with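 “WNV” for “DENV”, “about 3” for “1.5”, “Tetrazolium” for “Tetrazolium (MTS-type)”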

Dengue virus [11] = test: Antiviral activity against Dengue virus infected in BHK pD2-hRucPac-2ATG cells assessed as inhibition of viral replication after 3 days by luciferase reporter gene assay; type: functional, organism-based; conditions: 72 h
In short: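 BHK DENV subgenomic replicon line carrying Renilla luciferase, kept on 3 μg/mL puromycin; 1.5 × 10^3 cells/well plated without selection, compounds in DMSO added next day to triplicate wells, at 10 μM final for screening or eight serial dilutions. Live-cell Renilla substrate after 3 days, luminescence versus DMSO wells; EC50 = 50% luciferase reduction; MPA 1 μM control.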

Human betaherpesvirus 5 = test: Antiviral activity against Human cytomegalovirus; type: functional, organism-based
dengue virus type 2 [12] = test: Antiviral activity against Dengue virus type 2 New Guinea C infected in African green monkey Vero cells assessed as reduction in viral titer at 10 uM after 2 days by Giemsa staining assay relative to control; type: functional; design: scale not given: the % may be the effect or the level left
In short: (§2)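 Vero cells, 4 × 10^5/well, infected with DENV-2 New Guinea C at MOI 0.2 for 2 h at 37°C, washed, then compound added (10 μM; MPA 1.0 μM). Supernatant taken after 2 days, clarified, 10-fold dilutions plaqued on Vero under methylcellulose for 5 days, fixed, Giemsa-stained; titer as PFU/mL, percent reduction; 10 μM from two experiments, 1.0 μM from one.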

dengue virus type 2 [13] = test: Antiviral activity against Dengue virus type 2 New Guinea C infected in African green monkey Vero cells assessed as reduction in viral titer at 1 uM after 2 days by Giemsa staining assay relative to control; type: functional; design: scale not given: the % may be the effect or the level left; in short: as §2

SMILES | Activity (Hepatitis C virus) | Activity [1] | Activity [2] | EC50 (West Nile virus [3]) | inhibition [4] | inhibition (dengue virus type 3) | CC50 [5] | CC50 [6] | inhibition at 10 µM (Dengue virus [7]) | inhibition at 10 µM (West Nile virus [8]) | Activity [9] | Activity [10] | EC50 (Dengue virus [11]) | Activity (Human betaherpesvirus 5) | Activity (dengue virus type 2 [12]) | Activity (dengue virus type 2 [13])
Cc1cn([C@H]2C[C@H](n3nncc3C3CCCCC3)[C@@H](CO[Si](C)(C)C(C)(C)C)O2)c(=O)[nH]c1=O | inactive | 93% | inactive | 7.1 µM | inactive | Active | 22 µM | 24 µM | 75% | 85% | inactive | 100% | 7.5 µM | inactive | – | –
COc1ccc2cc(-c3cn([C@H]4C[C@H](n5cc(C)c(=O)[nH]c5=O)O[C@@H]4CO[Si](C)(C)C(C)(C)C)nn3)ccc2c1 | inactive | 96% | inactive | 7.4 µM | inactive | Active | 21 µM | > 200 µM | 57% | 92% | inactive | 100% | 8.4 µM | inactive | 98% | –
Cc1cn([C@H]2C[C@H](NC(=O)Nc3cccc4ccccc34)[C@@H](CO[Si](C)(C)C(C)(C)C)O2)c(=O)[nH]c1=O | – | – | – | – | – | Active | 23 µM | – | – | – | – | – | 11 µM | – | – | –
COc1ccc2cc(-c3cnnn3[C@H]3C[C@H](n4cc(C)c(=O)[nH]c4=O)O[C@@H]3CO[Si](C)(C)C(C)(C)C)ccc2c1 | inactive | 86% | inactive | 2.9 µM | inactive | Active | 7.9 µM | 13 µM | 85% | 97% | inactive | 100% | 7.3 µM | inactive | – | –
Cc1cn([C@H]2C[C@H](NS(=O)(=O)c3ccc4ccccc4c3)[C@@H](CO[Si](C)(C)C(C)(C)C)O2)c(=O)[nH]c1=O | – | – | – | 8.4 µM | – | Active | 14 µM | 12 µM | – | – | – | – | 7.4 µM | – | – | –
Cc1cn([C@H]2C[C@H](NC(=O)CCCCc3ccc(F)cc3)[C@@H](CO[Si](C)(C)C(C)(C)C)O2)c(=O)[nH]c1=O | – | – | – | 15 µM | – | Active | 22 µM | 23 µM | – | – | – | – | 9.6 µM | – | 67% | –
Cc1cn([C@H]2C[C@H](n3nncc3-c3ccccc3)[C@@H](CO[Si](C)(C)C(C)(C)C)O2)c(=O)[nH]c1=O | inactive | 93% | inactive | 8.4 µM | inactive | Active | 31 µM | 32 µM | 51% | 93% | inactive | 99% | 14 µM | inactive | – | –
Cc1cn([C@H]2C[C@H](N3C(=O)CSC3c3ccc4[nH]ccc4c3)[C@@H](CO[Si](C)(C)C(C)(C)C)O2)c(=O)[nH]c1=O (mixture of isomers) | inactive | 99% | inactive | 3.4 µM | inactive | Active | – | 15 µM | 49% | 92% | inactive | 99% | – | inactive | – | –
COc1c(C)c2c(c(O)c1C/C=C(\C)CCC(=O)O)C(=O)OC2 [MYCOPHENOLIC ACID] | – | – | – | – | – | – | – | – | – | – | – | – | – | – | – | 68%
